Data reported in ChEMBL document CHEMBL1667757, “Efficient and novel one-pot synthesis of antifungal active 1-substituted-8-aryl-3-alkyl/aryl-4H-pyrazolo[4,5-f][1,2,4]triazolo[4,3-b][1,2,4]triazepines using solid support” (2011).

Assays:
Assay type in all cases: functional
[1] = tested on: Aspergillus niger; test: Antifungal activity against Aspergillus niger at 500 ug after 24 hrs by paper disc technique; details: for zone of inhibition at 500 µg/disc: Aspergillus niger, 24 h, read-out: DIZ
Method in brief: (§1)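 Paper disc diffusion on double-layer potato dextrose agar: 15 mL sterile base topped with 15 mL medium seeded at 40 °C with spores from ten-day cultures; streptomycin added to prevent bacterial growth. Compounds dissolved in DMF at 500 or 1000 µg/mL and applied to 6 mm filter paper discs on chilled seeded plates. Plates incubated at 28 ± 2 °C. Inhibition zone measured from disc centre at 24 h, percent inhibition calculated as (C − T)/C × 100. Fluconazole at same concentrations served as standard.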

[2] = tested on: Aspergillus niger; test: Antifungal activity against Aspergillus niger at 1000 ug after 24 hrs by paper disc technique; details: for zone of inhibition at 1000 µg/disc: Aspergillus niger, 24 h, read-out: DIZ; method in brief: as §1
[3] = tested on: Aspergillus flavus; test: Antifungal activity against Aspergillus flavus at 500 ug after 24 hrs by paper disc technique; details: for zone of inhibition at 500 µg/disc: Aspergillus flavus, 24 h, read-out: DIZ; method in brief: as §1
[4] = tested on: Aspergillus flavus; test: Antifungal activity against Aspergillus flavus at 1000 ug after 24 hrs by paper disc technique; details: for zone of inhibition at 1000 µg/disc: Aspergillus flavus, 24 h, read-out: DIZ; method in brief: as §1
[5] = tested on: Rhizopus; test: Antifungal activity against Rhizopus species at 500 ug after 24 hrs by paper disc technique; details: for zone of inhibition at 500 µg/disc: Rhizopus, 24 h, read-out: DIZ; method in brief: as §1
[6] = tested on: Rhizopus; test: Antifungal activity against Rhizopus species at 1000 ug after 24 hrs by paper disc technique; details: for zone of inhibition at 1000 µg/disc: Rhizopus, 24 h, read-out: DIZ; method in brief: as §1
[7] = tested on: Penicillium sp.; test: Antifungal activity against Penicillium species at 500 ug after 24 hrs by paper disc technique; details: for zone of inhibition at 500 µg/disc: Penicillium sp., 24 h, read-out: DIZ; method in brief: as §1
[8] = tested on: Penicillium sp.; test: Antifungal activity against Penicillium species at 1000 ug after 24 hrs by paper disc technique; details: for zone of inhibition at 1000 µg/disc: Penicillium sp., 24 h, read-out: DIZ; method in brief: as §1

Compound	Activity [1] [%]	zone of inhibition at 500 µg/disc [1] [mm]	percent inhibition [2] [%]	zone of inhibition at 1000 µg/disc [2] [mm]	Activity [3] [%]	zone of inhibition at 500 µg/disc [3] [mm]	percent growth inhibition [4] [%]	zone of inhibition at 1000 µg/disc [4] [mm]	Activity [5] [%]	zone of inhibition at 500 µg/disc [5] [mm]	Activity [6] [%]	zone of inhibition at 1000 µg/disc [6] [mm]	Activity [7] [%]	zone of inhibition at 500 µg/disc [7] [mm]	percent inhibition [8] [%]	zone of inhibition at 1000 µg/disc [8] [mm]
O=[N+]([O-])c1ccc(-c2nn(-c3ccccc3)c3c2C=Nc2nnc(Cc4ccccc4)n2N3)cc1	3.33	2	23.33	14	33.33	20	13.33	8	46.66	28	40	24				
Brc1ccc(-c2nn(-c3ccccc3)c3c2C=Nc2nnc(Cc4ccccc4)n2N3)cc1	3.33	2	23.33	14	33.33	20	13.33	8	46.66	28	40	24	8.33	5		
C1=Nc2nnc(-c3ccccc3)n2Nc2c1c(-c1ccccc1)nn2-c1ccccc1	33.33	20	51.66	31	35.36	21	35.36	21	66.66	36	65	39	8.33	5	3.33	2
O=[N+]([O-])c1ccc(-c2nn(-c3ccccc3)c3c2C=Nc2nnc(-c4ccc([N+](=O)[O-])cc4)n2N3)cc1	13.33	8	25	15	5	3	15	9	30	18	38.33	23				
OC(Cn1cncn1)(Cn1cncn1)c1ccc(F)cc1F [FLUCONAZOLE]	70	42	80	48	58.33	35	70	42	63.33	38	70	42	86.66	52	90	54
Cc1n[nH]c2c1C=Nc1nnc(-c3ccc(Cl)cc3)n1N2	38.33	23	53.33	32	36.66	22	40	24	51.66	31	60.66	40	13.33	8	15	9
Brc1ccc(-c2nn(-c3ccccc3)c3c2C=Nc2nnc(-c4ccccc4)n2N3)cc1	3.33	2	21.33	12	31.33	18	11.33	6	42.66	26	38	22	8.33	5	13.33	8
O=[N+]([O-])c1ccc(-c2nn(-c3ccccc3)c3c2C=Nc2nnc(-c4ccccc4)n2N3)cc1	51.66	31	33.33	20	40	24	36.66	22	65	39	66.66	36	12.98	7	15	9
Clc1ccc(-c2nnc3n2Nc2c(c(-c4ccc(Br)cc4)nn2-c2ccccc2)C=N3)cc1	53.33	32	35.36	21	36.66	22	40	24	60.66	40	53.33	32	15	9	13.33	8
Cc1n[nH]c2c1C=Nc1nnc(-c3ccccc3)n1N2	36.66	22	53.33	32	33.33	20	40	24	53.33	32	60.66	40	10	6	13.33	8
O=[N+]([O-])c1ccc(-c2nnc3n2Nc2c(c(-c4ccc(Br)cc4)nn2-c2ccccc2)C=N3)cc1	23.33	14	3.33	2	31.33	18	13.33	8	40	24	35.36	21	3.33	2	8.33	5
